Experimental data published in ChEMBL document CHEMBL1155825, “Potent and selective antiplasmodial activity of the cyanobacterial alkaloid nostocarboline and its dimers” (Bioorg Med Chem Lett, 2008).

What was measured:
[1] = Selectivity index, ratio of IC50 for rat L6 cells to IC50 for Plasmodium falciparum K1; format: toxicity, cell-based; details: rat L6 cells (cytotoxicity) versus Plasmodium falciparum K1, read-out: Ratio IC50
L6 = test: Cytotoxicity against rat L6 cells; format: cell-based
Summary of the method: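 Cytotoxicity was measured on rat skeletal myoblast L6 cells, with the IC50 as read-out.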

Plasmodium falciparum = test: Antiparasitic activity against Plasmodium falciparum K1; format: functional, organism-based
Trypanosoma cruzi = test: Antiparasitic activity against Trypanosoma cruzi Tulahuen C2C4; format: functional, organism-based
Leishmania donovani = test: Antiparasitic activity against Leishmania donovani […]; format: functional, organism-based
Summary of the method: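 Leishmania donovani MHOM-ET-67/L82 tested as axenic amastigotes; IC50 determined.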

[2] = test system: Trypanosoma brucei rhodesiense; test: Antiparasitic activity against Trypanosoma brucei rhodesiense STIB900; format: functional, organism-based

`Clc1ccc2[nH]c3c[n+](CCCCCCCCCCCC[n+]4ccc5c(c4)[nH]c4ccc(Cl)cc45)ccc3c2c1` showed a selectivity ratio [1] of 186, an IC50 (L6) of 4.3 µM and an IC50 (Plasmodium falciparum) of 0.023 µM. For the same compound, the IC50 (Trypanosoma cruzi) was 10 µM, the IC50 (Leishmania donovani) was 0.6 µM and the IC50 [2] was 1.2 µM.

Compound `Clc1ccc2[nH]c3c[n+](Cc4ccc(C[n+]5ccc6c(c5)[nH]c5ccc(Cl)cc56)cc4)ccc3c2c1` has a selectivity ratio [1] of 78, an IC50 (L6) of 17.4 µM and an IC50 (Plasmodium falciparum) of 0.223 µM. The IC50 (Trypanosoma cruzi) was > 51.7 µM, the IC50 (Leishmania donovani) was 19.9 µM and the IC50 [2] was 1 µM.

`Clc1ccc2[nH]c3c[n+](C/C=C\C[n+]4ccc5c(c4)[nH]c4ccc(Cl)cc45)ccc3c2c1` showed a selectivity ratio [1] of 540, an IC50 (L6) of 61.1 µM and an IC50 (Plasmodium falciparum) of 0.113 µM. For the same compound, the IC50 (Trypanosoma cruzi) was > 56.6 µM, the IC50 (Leishmania donovani) was 9.6 µM and the IC50 [2] was 1.1 µM.

Work on `Clc1ccc2[nH]c3c[n+](CC#CC[n+]4ccc5c(c4)[nH]c4ccc(Cl)cc45)ccc3c2c1` yielded a selectivity ratio [1] of 39, an IC50 (L6) of 28.5 µM and an IC50 (Plasmodium falciparum) of 0.738 µM. For the same compound, the IC50 (Trypanosoma cruzi) was 10.6 µM, the IC50 (Leishmania donovani) was 34.7 µM and the IC50 [2] was 6.4 µM.

`Clc1ccc2[nH]c3c[n+](CCCCCC[n+]4ccc5c(c4)[nH]c4ccc(Cl)cc45)ccc3c2c1` showed a selectivity ratio [1] of 1810, an IC50 (L6) of 36.2 µM and an IC50 (Plasmodium falciparum) of 0.02 µM. The IC50 (Trypanosoma cruzi) was 36.2 µM, the IC50 (Leishmania donovani) was 6.6 µM and the IC50 [2] was 1.2 µM.

Compound `Clc1ccc2[nH]c3c[n+](CCCCCCCC[n+]4ccc5c(c4)[nH]c4ccc(Cl)cc45)ccc3c2c1` has a selectivity ratio [1] of 423, an IC50 (L6) of 7.5 µM and an IC50 (Plasmodium falciparum) of 0.018 µM. For the same compound, the IC50 (Trypanosoma cruzi) was 31.4 µM, the IC50 (Leishmania donovani) was 2.3 µM and the IC50 [2] was 0.9 µM.

Work on `Clc1ccc2[nH]c3c[n+](CCCCCCCCCC[n+]4ccc5c(c4)[nH]c4ccc(Cl)cc45)ccc3c2c1` yielded a selectivity ratio [1] of 575, an IC50 (L6) of 8.2 µM and an IC50 (Plasmodium falciparum) of 0.014 µM. It also gave an IC50 (Trypanosoma cruzi) of 36.6 µM, an IC50 (Leishmania donovani) of 0.9 µM and an IC50 [2] of 1.1 µM.

`Clc1ccc2[nH]c3c[n+](Cc4ccc(-c5ccc(C[n+]6ccc7c(c6)[nH]c6ccc(Cl)cc67)cc5)cc4)ccc3c2c1` showed a selectivity ratio [1] of 408, an IC50 (L6) of 23 µM and an IC50 (Plasmodium falciparum) of 0.056 µM. For the same compound, the IC50 (Trypanosoma cruzi) was > 45.7 µM, the IC50 (Leishmania donovani) was 68.4 µM and the IC50 [2] was 2.5 µM.

With `O=C(O)c1cn(C2CC2)c2cc(N3CCN(Cc4ccc(C[n+]5ccc6c(c5)[nH]c5ccc(Cl)cc56)cc4)CC3)c(F)cc2c1=O` the IC50 (L6) was 121 µM, the IC50 (Plasmodium falciparum) was > 7.4 µM and the IC50 (Trypanosoma cruzi) was > 44.6 µM. It also gave an IC50 (Leishmania donovani) of 61.6 µM and an IC50 [2] of 92.5 µM.

With `Clc1ccc2[nH]c3c[n+](CCOCC[n+]4ccc5c(c4)[nH]c4ccc(Cl)cc45)ccc3c2c1` the selectivity ratio [1] was 2620, the IC50 (L6) was 47.9 µM and the IC50 (Plasmodium falciparum) was 0.018 µM. For the same compound, the IC50 (Trypanosoma cruzi) was 51.1 µM, the IC50 (Leishmania donovani) was 8.6 µM and the IC50 [2] was 1.2 µM.

Work on `Clc1ccc2[nH]c3c[n+](Cc4cccc(C[n+]5ccc6c(c5)[nH]c5ccc(Cl)cc56)c4)ccc3c2c1` yielded a selectivity ratio [1] of 32, an IC50 (L6) of 3.8 µM and an IC50 (Plasmodium falciparum) of 0.121 µM. It also gave an IC50 (Trypanosoma cruzi) of 5.9 µM, an IC50 (Leishmania donovani) of 0.2 µM and an IC50 [2] of 1.2 µM.

Work on `C[n+]1ccc2c(c1)[nH]c1ccc(Cl)cc12` [NOSTOCARBOLINE] yielded a selectivity ratio [1] of 622, an IC50 (L6) of 121 µM and an IC50 (Plasmodium falciparum) of 0.194 µM. The IC50 (Trypanosoma cruzi) was > 87.1 µM, the IC50 (Leishmania donovani) was 34.3 µM and the IC50 [2] was 70.5 µM.
